Assay results: ChEMBL document CHEMBL2417372, “Design, synthesis, and mechanism of action of 2-(3-hydroxy-5-methoxyphenyl)-6-pyrrolidinylquinolin-4-one as a potent anticancer lead” (Bioorg Med Chem Lett, 2013)

Tests used:
[1] = tested on: NCI-H23; experiment: Cytotoxicity against human NCI-H23 cells after 48 hrs; type: functional; conditions: NCI-H23, 48 h
[2] = tested on: OVCAR-5; experiment: Cytotoxicity against human OVCAR5 cells after 48 hrs; type: functional; conditions: OVCAR-5, 48 h
[3] = tested on: COLO 205; experiment: Cytotoxicity against human COLO205 cells after 48 hrs; type: functional; conditions: COLO 205, 48 h
[4] = tested on: MOLT-4; experiment: Cytotoxicity against human MOLT4 cells after 48 hrs; type: functional; conditions: MOLT-4, 48 h
[5] = tested on: OVCAR-3; experiment: Cytotoxicity against human OVCAR3 cells after 48 hrs; type: functional; conditions: OVCAR-3, 48 h
[6] = tested on: LOX IMVI; experiment: Cytotoxicity against human LOXIMVI cells after 48 hrs; type: functional
[7] = tested on: MCF7; experiment: Cytotoxicity against human MCF7 cells after 48 hrs; type: functional; conditions: MCF7, 48 h
[8] = target: T1, Tubulin (Homo sapiens) (UniProt P68371+Q9H4B7+P0DPH7+P68366+Q13509+Q71U36+P04350+Q3ZCM7+P07437+P68363+Q9BQE3+Q6PEY2+Q13885+Q9BVA1+Q9BUF5); experiment: Inhibition of tubulin polymerization in human NCI-H522 cells assessed as beta-tubulin accumulation in cytoskeletal fraction after 24 hrs by Western blot analysis; type: cell-based
In short: (§1)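 NCI-H522 cells were exposed for 24 h to compound (10, 30 or 100 nM) or DMSO vehicle. They were then lysed 5 min at 37 °C in hypotonic buffer (1 mM MgCl2, 2 mM EGTA, 0.5% NP-40, protease inhibitors, 20 mM Tris-HCl pH 6.8) and centrifuged at 15,000 × g for 10 min at 25 °C. α- and β-tubulin were assessed in the cytoskeletal fraction.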

[9] = tested on: RPMI-8226; experiment: Cytotoxicity against human RPMI8226 cells after 48 hrs; type: functional; conditions: RPMI-8226, 48 h
[10] = tested on: Detroit 551; experiment: Cytotoxicity against human Detroit 551 cells after 48 hrs; type: cell-based; conditions: Detroit 551, 48 h
In short: (§2)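 MTT viability assay on log-phase cells at 37 °C, exposed to compound or DMSO vehicle for 48 h. MTT (1 mg/mL in PBS) was then added for 2 h, and absorbance was read at 570 nm with 630 nm correction. IC50 is the concentration giving 50% proliferation inhibition. Cells were cultured in 5% CO2: HL-60 in RPMI-1640 with 10% FBS; Hep3B in DMEM/F12 with 10% FBS; Detroit 551 in DMEM with 10% FBS.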

[11] = tested on: HCT-15; experiment: Cytotoxicity against human HCT15 cells after 48 hrs; type: functional; conditions: HCT-15, 48 h
[12] = tested on: DU-145; experiment: Cytotoxicity against human DU145 cells after 48 hrs; type: functional; conditions: DU-145, 48 h
[13] = tested on: M14; experiment: Cytotoxicity against human M14 cells after 48 hrs; type: functional; conditions: M14, 48 h
[14] = tested on: SF-295; experiment: Cytotoxicity against human SF295 cells after 48 hrs; type: functional; conditions: SF-295, 48 h
[15] = tested on: HOP-62; experiment: Cytotoxicity against human HOP62 cells after 48 hrs; type: functional; conditions: HOP-62, 48 h
[16] = tested on: SF-268; experiment: Cytotoxicity against human SF268 cells after 48 hrs; type: functional; conditions: SF-268, 48 h
[17] = target: T1, Tubulin (Homo sapiens); experiment: Inhibition of tubulin polymerization in human NCI-H522 cells assessed as alpha-tubulin accumulation in cytoskeletal fraction after 24 hrs by Western blot analysis; type: cell-based; in short: as §1
[18] = tested on: UACC-257; experiment: Cytotoxicity against human UACC257 cells after 48 hrs; type: functional; conditions: UACC-257, 48 h
[19] = tested on: SF-539; experiment: Cytotoxicity against human SF539 cells after 48 hrs; type: functional; conditions: SF-539, 48 h
[20] = Cytotoxicity against human Hs578T cells after 48 hrs; type: functional; conditions: Hs-578T
[21] = tested on: SNB-19; experiment: Cytotoxicity against human SNB19 cells after 48 hrs; type: functional; conditions: SNB-19, 48 h
[22] = tested on: HCC 2998; experiment: Cytotoxicity against human HCC2998 cells after 48 hrs; type: functional; conditions: HCC 2998, 48 h
[23] = tested on: HL-60; experiment: Cytotoxicity against human HL60 cells after 48 hrs; type: functional, cell-based; conditions: HL-60, 48 h; in short: as §2
[24] = tested on: 786-0; experiment: Cytotoxicity against human 786-0 cells after 48 hrs; type: functional; conditions: 786-0, 48 h
[25] = tested on: OVCAR-4; experiment: Cytotoxicity against human OVCAR4 cells after 48 hrs; type: functional; conditions: OVCAR-4, 48 h
[26] = tested on: SN12C; experiment: Cytotoxicity against human SN12C cells after 48 hrs; type: functional
[27] = tested on: BT-549; experiment: Cytotoxicity against human BT549 cells after 48 hrs; type: functional; conditions: BT-549, 48 h
[28] = tested on: HOP-92; experiment: Cytotoxicity against human HOP92 cells after 48 hrs; type: functional; conditions: HOP-92, 48 h
[29] = target: Tubulin (Sus scrofa) (UniProt P02554+P02550); experiment: Inhibition of porcine brain tubulin polymerization measured every 30 seconds for 30 mins
[30] = read-out: pLC50 (the source's name) (converted)

Sequence of Tubulin (Sus scrofa) (P02550 whole entry, looked up): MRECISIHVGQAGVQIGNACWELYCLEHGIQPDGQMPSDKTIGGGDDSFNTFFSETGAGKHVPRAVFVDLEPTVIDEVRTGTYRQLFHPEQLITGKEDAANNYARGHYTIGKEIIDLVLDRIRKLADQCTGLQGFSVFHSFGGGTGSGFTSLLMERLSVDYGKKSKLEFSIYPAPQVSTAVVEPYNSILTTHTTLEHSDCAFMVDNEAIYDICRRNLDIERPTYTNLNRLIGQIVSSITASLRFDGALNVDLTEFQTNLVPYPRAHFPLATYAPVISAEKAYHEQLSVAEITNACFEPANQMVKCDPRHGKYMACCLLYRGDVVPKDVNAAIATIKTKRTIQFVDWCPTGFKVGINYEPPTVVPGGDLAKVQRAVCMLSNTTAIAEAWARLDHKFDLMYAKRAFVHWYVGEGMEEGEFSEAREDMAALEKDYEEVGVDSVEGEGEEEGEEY
Sequence of Tubulin (Sus scrofa) (P02554 whole entry, looked up): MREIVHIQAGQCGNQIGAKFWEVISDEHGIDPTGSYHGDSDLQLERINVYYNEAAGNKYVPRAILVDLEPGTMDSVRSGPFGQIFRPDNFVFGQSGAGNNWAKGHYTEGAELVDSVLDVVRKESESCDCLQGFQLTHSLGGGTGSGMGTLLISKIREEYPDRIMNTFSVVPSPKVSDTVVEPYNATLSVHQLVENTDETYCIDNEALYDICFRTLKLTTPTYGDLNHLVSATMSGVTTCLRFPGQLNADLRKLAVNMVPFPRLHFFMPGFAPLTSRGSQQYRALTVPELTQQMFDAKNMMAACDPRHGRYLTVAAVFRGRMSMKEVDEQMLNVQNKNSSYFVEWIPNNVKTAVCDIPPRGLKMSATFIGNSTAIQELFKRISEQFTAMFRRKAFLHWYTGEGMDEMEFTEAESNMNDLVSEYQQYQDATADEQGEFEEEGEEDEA

## COc1cc(O)cc(-c2cc(=O)c3cc(N4CCCC4)ccc3[nH]2)c1
[1]
  GI50: 0.126 µM
[1]; [30]
  CC50: > 100 µM
[1]; read-out: pTGI (converted)
  TGI: 81.3 µM
[2]
  GI50: > 100 µM
[2]; [30]
  CC50: > 100 µM
[2]; read-out: pTGI
  TGI: > 100 µM
[3]
  GI50: 0.0537 µM
[3]; read-out: pTGI (converted)
  TGI: 0.219 µM
[4]
  GI50: 0.0347 µM
[4]; [30]
  CC50: > 100 µM
[4]; read-out: pTGI
  TGI: > 100 µM
[5]; read-out: pGI50 (converted)
  GI50: 0.0234 µM
[5]; [30]
  CC50: 6.46 µM
[5]; read-out: pTGI (converted)
  TGI: 0.0891 µM
[6]
  GI50: 0.0324 µM
[6]; [30]
  CC50: > 100 µM
[6]; read-out: pTGI
  TGI: > 100 µM
[7]
  GI50: 0.0479 µM
[7]; [30]
  CC50: > 100 µM
[7]; read-out: pTGI
  TGI: > 100 µM
[8]
  inhibition: Dose-dependent effect
[9]
  GI50: 0.468 µM
[9]; [30]
  CC50: > 100 µM
[9]; read-out: pTGI
  TGI: > 100 µM
[10]
  IC50: > 50 µM
[11]
  GI50: 0.0537 µM
[11]; [30]
  CC50: > 100 µM
[11]; read-out: pTGI
  TGI: > 100 µM
[12]
  GI50: 0.0309 µM
[12]; [30]
  CC50: > 100 µM
[12]; read-out: pTGI (converted)
  TGI: 0.257 µM
[13]
  GI50: 0.0302 µM
[13]; [30]
  CC50: > 100 µM
[13]; read-out: pTGI (converted)
  TGI: 15.8 µM
[14]
  GI50: 0.11 µM
[14]; read-out: pTGI (converted)
  TGI: 11.2 µM
[15]
  GI50: 0.0513 µM
[15]; [30]
  CC50: > 100 µM
[15]; read-out: pTGI (converted)
  TGI: 20.9 µM
[16]
  GI50: 0.0257 µM
[16]; [30]
  CC50: > 100 µM
[16]; read-out: pTGI
  TGI: > 100 µM
[17]
  inhibition: Dose-dependent effect
[18]
  GI50: 0.708 µM
[18]; [30]
  CC50: > 100 µM
[18]; read-out: pTGI
  TGI: > 100 µM
[19]
  GI50: 0.0288 µM
[19]; [30]
  CC50: > 100 µM
[19]; read-out: pTGI
  TGI: > 100 µM
[20]
  GI50: 0.038 µM
[20]; [30]
  CC50: > 100 µM
[20]; read-out: pTGI (converted)
  TGI: 70.8 µM
[21]
  GI50: 0.0741 µM
[21]; [30]
  CC50: > 100 µM
[21]; read-out: pTGI
  TGI: > 100 µM
[22]
  GI50: 0.0457 µM
[22]; [30]
  CC50: > 100 µM
[22]; read-out: pTGI
  TGI: > 100 µM
[23]
  IC50: 0.1 µM
[24]
  GI50: 0.178 µM
[24]; [30]
  CC50: > 100 µM
[24]; read-out: pTGI
  TGI: > 100 µM
[25]
  GI50: 0.0977 µM
[25]; [30]
  CC50: > 100 µM
[25]; read-out: pTGI
  TGI: > 100 µM
[26]
  GI50: 0.0724 µM
[26]; [30]
  CC50: > 100 µM
[26]; read-out: pTGI
  TGI: > 100 µM
[27]
  GI50: 0.0372 µM
[27]; [30]
  CC50: > 100 µM
[27]; read-out: pTGI
  TGI: > 100 µM
[28]
  GI50: 30.9 µM
[28]; [30]
  CC50: > 100 µM
[28]; read-out: pTGI
  TGI: > 100 µM
[29]
  inhibition: Dose-dependent effect
